Measurements published in ChEMBL document CHEMBL1127484, “5-Aryl-3-(alkylthio)-4H-1,2,4-triazoles as selective antagonists of strychnine-induced convulsions and potential antispastic agents” (J Med Chem, 1994).

Key:
[1] = Dose encompassing the 50% lethal effect was recorded when administered intraperitoneally in mice; assay type: ADME, organism-based; conditions: mouse, in vivo, ip
In short: (§1)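 Deaths were recorded over the 7 days after dosing. The estimated LD50 was taken as the dose range spanning 50% lethality.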

Mus musculus [2] = assay: Effective dose required for antagonist activity against strychnine induced seizures in mice when administered intraperitoneally; assay type: functional; conditions: ip
In short: (§2)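 CD-1 male mice (18–26 g), groups of 5 or 10, housed individually, dosed ip in distilled H2O or H2O/Tween 80. Convulsant given 30 min later. Strychnine sulfate 2.7 mg/kg ip: protection = no tonic extension >15 min. MES 50 mA, 0.2 s, corneal: no tonic hind-limb extension. PTZ 60 mg/kg iv: no clonic seizures for 2 min. MPA 100 mg/kg iv: no seizures for 5 min. ED50 by quantal analysis from ≥4 doses, ≥10 mice each.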

Mus musculus [3] = assay: Effective dose required for antagonist activity against 3-mercaptopropionic-acid induced seizures in mice when administered intraperitoneally; assay type: functional; conditions: ip; in short: as §2
Mus musculus [4] = assay: Effective dose required for antagonist activity against maximal electroshock induced seizures in mice when administered intraperitoneally; assay type: functional; conditions: ip; in short: as §2
Mus musculus [5] = assay: Effective dose required for antagonist activity against pentylenetetrazole-induced seizures in mice when administered intraperitoneally; assay type: functional; conditions: ip; in short: as §2
Mus musculus [6] = assay: Effective dose required for antagonist activity against pentylenetetrazole-induced seizures in mice when administered intraperitoneally; Range is 100-200; assay type: functional; conditions: ip; in short: as §2
Mus musculus [7] = assay: Effective dose required for antagonist activity against pentylenetetrazole-induced seizures in mice when administered intraperitoneally; Range is 50-100; assay type: functional; conditions: ip; in short: as §2
Mus musculus [8] = assay: Effective dose required for antagonist activity against maximal electroshock induced seizures in mice when administered intraperitoneally; Range is 100-200; assay type: functional; conditions: ip; in short: as §2
[9] = Dose encompassing the 50% lethal effect was recorded when administered intraperitoneally in mice; Range is 400-800; assay type: ADME, organism-based; conditions: mouse, in vivo, ip; in short: as §1
Mus musculus [10] = assay: Effective dose required for antagonist activity against strychnine induced seizures in mice when administered intraperitoneally; Range is 50-100; assay type: functional; conditions: ip; in short: as §2
Mus musculus [11] = assay: Effective dose required for antagonist activity against 3-mercaptopropionic-acid-induced seizures in mice when administered intraperitoneally; Range is 100-200; assay type: functional; conditions: ip; in short: as §2
Mus musculus [12] = assay: Effective dose required for antagonist activity against pentylenetetrazole-induced seizures in mice when administered intraperitoneally; Range is 25-50; assay type: functional; conditions: ip; in short: as §2
Mus musculus [13] = assay: Effective dose required for antagonist activity against maximal electroshock induced seizures in mice when administered intraperitoneally; Range is 50-100; assay type: functional; conditions: ip; in short: as §2

| Compound | LD50 [1] | ED50 (Mus musculus [2]) | ED50 (Mus musculus [3]) | ED50 (Mus musculus [4]) | ED50 (Mus musculus [5]) | ED50 (Mus musculus [6]) | ED50 (Mus musculus [7]) | ED50 (Mus musculus [8]) | LD50 [9] | ED50 (Mus musculus [10]) | ED50 (Mus musculus [11]) | ED50 (Mus musculus [12]) | ED50 (Mus musculus [13]) |
| --- | --- | --- | --- | --- | --- | --- | --- | --- | --- | --- | --- | --- | --- |
| CSc1nc(-c2ccccc2)n(C)n1 | > 800 mg/kg | > 100 mg/kg | > 100 mg/kg | > 100 mg/kg | > 100 mg/kg | – | – | – | – | – | – | – | – |
| CCS(=O)(=O)c1nnc(-c2ccccc2F)n1C | > 800 mg/kg | 85.8 mg/kg | > 200 mg/kg | > 200 mg/kg | – | 200 mg/kg | – | – | – | – | – | – | – |
| CCSc1nnc(-c2ccccc2F)n1C | – | – | > 200 mg/kg | – | – | – | 100 mg/kg | 200 mg/kg | 800 mg/kg | – | – | – | – |
| CSc1nc(-c2ccccc2)nn1C | > 800 mg/kg | > 200 mg/kg | > 200 mg/kg | – | – | – | 100 mg/kg | 200 mg/kg | – | – | – | – | – |
| CSc1nnc(-c2cccc3ccccc23)n1C | > 800 mg/kg | > 200 mg/kg | > 200 mg/kg | > 200 mg/kg | > 200 mg/kg | – | – | – | – | – | – | – | – |
| Cc1ccc(-c2nnc([S+](C)[O-])n2C)cc1 (stereo not drawn) | > 800 mg/kg | – | > 200 mg/kg | > 200 mg/kg | > 200 mg/kg | – | – | – | – | 100 mg/kg | – | – | – |
| CSc1nnc(-c2ccc(F)cc2)n1C | > 800 mg/kg | 33.4 mg/kg | > 200 mg/kg | > 200 mg/kg | > 200 mg/kg | – | – | – | – | – | – | – | – |
| Cn1c(-c2ccccc2)nnc1[S+](C)[O-] (stereo not drawn) | – | 18.6 mg/kg | > 100 mg/kg | > 100 mg/kg | > 100 mg/kg | – | – | – | 800 mg/kg | – | – | – | – |
| CN1C(=O)CN=C(c2ccccc2)c2cc(Cl)ccc21 [DIAZEPAM] | – | 40.6 mg/kg | 0.9 mg/kg | 14.8 mg/kg | 1.5 mg/kg | – | – | – | – | – | – | – | – |
| CSc1nnc(-c2ccccc2F)n1C | – | 8.8 mg/kg | – | > 200 mg/kg | 61.3 mg/kg | – | – | – | 800 mg/kg | – | – | – | – |
| CCS(=O)(=O)c1nnc(-c2ccccc2)n1C | > 800 mg/kg | – | – | > 200 mg/kg | – | – | 100 mg/kg | – | – | – | 200 mg/kg | – | – |
| CSc1n[nH]c(-c2ccc(F)cc2)n1 | > 800 mg/kg | > 200 mg/kg | > 200 mg/kg | > 200 mg/kg | > 200 mg/kg | – | – | – | – | – | – | – | – |
| Cn1nc(-c2ccccc2)nc1S(C)(=O)=O | > 800 mg/kg | > 200 mg/kg | > 200 mg/kg | > 200 mg/kg | > 200 mg/kg | – | – | – | – | – | – | – | – |
| COc1ccc(-c2nnc([S+](C)[O-])n2C)cc1 (stereo not drawn) | – | – | > 100 mg/kg | > 100 mg/kg | > 100 mg/kg | – | – | – | 800 mg/kg | 100 mg/kg | – | – | – |
| Cn1nc([S+](C)[O-])nc1-c1ccccc1 (stereo not drawn) | > 800 mg/kg | > 200 mg/kg | > 200 mg/kg | > 200 mg/kg | > 200 mg/kg | – | – | – | – | – | – | – | – |
| CSc1nnc(-c2ccc(Cl)cc2)n1C | > 800 mg/kg | 28.1 mg/kg | – | > 200 mg/kg | > 200 mg/kg | – | – | – | – | – | – | – | – |
| Cn1c(-c2cccc3ccccc23)nnc1[S+](C)[O-] (stereo not drawn) | > 800 mg/kg | > 200 mg/kg | > 200 mg/kg | > 200 mg/kg | > 200 mg/kg | – | – | – | – | – | – | – | – |
| CCn1c(SC)nnc1-c1ccccc1F | > 800 mg/kg | 75 mg/kg | – | – | – | – | – | 200 mg/kg | – | – | 200 mg/kg | 50 mg/kg | – |
| CCCC(CCC)C(=O)O [VALPROIC ACID] | – | > 200 mg/kg | – | > 200 mg/kg | – | 200 mg/kg | – | – | – | – | – | – | – |
| CSc1nnc(-c2ccc(C)cc2)n1C | – | – | > 100 mg/kg | > 100 mg/kg | > 100 mg/kg | – | – | – | 800 mg/kg | 100 mg/kg | – | – | – |
| Cn1nc(-c2ccccc2)nc1[S+](C)[O-] (stereo not drawn) | – | > 200 mg/kg | > 200 mg/kg | – | – | – | 100 mg/kg | – | 800 mg/kg | – | – | – | 100 mg/kg |
